In brackets after ≈: the same amount, converted by molar mass. Activity calls are given as the source filed them. The calls are words filed in the database; no cut-off is given here.
Columns and labels:
[1] = Terminal half life in mouse at 1.6 to 13 mg/kg, sc; type: ADME, organism-based; design: dose 1.6-13 mg/kg, route subcutaneous; details: in vivo, read-out: beta t1/2 (converted)
Summary of the method: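 Infected, cyclophosphamide-neutropenic mice given single sc doses. Plasma collected by cardiac puncture at 0.5–24 h, three mice per time point. Plasma stabilized with citric acid and assayed by LC-MS/MS. Half-life derived from a population PK model co-fitting plasma, kidney and fungal burden data.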

[2] = Ratio of AUC to MIC in mouse infected with Candida albicans FA/6862 at 5.35 mg/kg, sc administered as single dose; type: functional; details: route subcutaneous
Candida albicans [3] = assay: Antifungal activity against Candida albicans FA/6862 assessed as postantifungal effect at 2 times MIC by CLSI M27-A2 method; type: functional
Summary of the method: (§1)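 Log-phase organism washed in PBS, resuspended at 1 × 10^6 CFU/ml in warmed RPMI 1640 + 2% glucose, pre-incubated 30 min at 37°C. Drug added at 1/10× to 100× MIC for 3 h, then washed twice and regrown in drug-free RPMI. Quantitative subcultures hourly to 8 h, then 14 and 24 h. PAFE = delay in reaching +1 log10 CFU/ml versus drug-free controls.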

[4] = Ratio of AUC to MIC in mouse infected with Candida albicans FA/6862 at 2.67 mg/kg, sc BID; type: functional; details: route subcutaneous
[5] = Ratio of AUC to MIC in mouse infected with Candida albicans FA/6862 at 3.37 mg/kg, sc QID; details: route subcutaneous
[6] = Ratio of AUC to MIC in mouse infected with Candida albicans FA/6862 at 4.06 mg/kg, sc BID; type: functional; details: route subcutaneous
[7] = Ratio of AUC to MIC in mouse infected with Candida albicans FA/6862 at 13.48 mg/kg, sc administered as single dose; type: functional; details: route subcutaneous
[8] = Ratio of AUC to MIC in mouse infected with Candida albicans FA/6862 at 8.12 mg/kg, sc administered as single dose; type: functional; details: route subcutaneous
Candida albicans [9] = assay: Antifungal activity against Candida albicans FA/6862 assessed as postantifungal effect at =< 1 time MIC by CLSI M27-A2 method; type: functional, organism-based; summary of the method: as §1
[10] = Ratio of AUC to MIC in mouse infected with Candida albicans FA/6862 at 0.82 mg/kg, sc QID; type: functional; details: route subcutaneous
[11] = Ratio of AUC to MIC in mouse infected with Candida albicans FA/6862 at 1.34 mg/kg, sc QID; type: functional; details: route subcutaneous
[12] = Ratio of AUC to MIC in mouse infected with Candida albicans FA/6862 at 1.63 mg/kg, sc BID; type: functional; details: route subcutaneous
Candida albicans [13] = assay: Antifungal activity against Candida albicans FA/6862 by CLSI M27-A2 method; type: functional
Summary of the method: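 Broth microdilution per CLSI M27-A2. Run in duplicate on three separate occasions; modal MIC used.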

[14] = Ratio of AUC to MIC in mouse infected with Candida albicans FA/6862 at 3.27 mg/kg, sc administered as single dose; type: functional; details: route subcutaneous
Candida albicans [15] = assay: Antifungal activity against Candida albicans FA/6862 infected in mouse assessed as fungal load per gram of kidney at 1.6 to 28 mg/kg, sc measured after 29 hrs postinfection; details: dose mg/kg 1.6-28; route subcutaneous
Candida albicans [16] = assay: Antifungal activity against Candida albicans FA/6862 assessed as postantifungal effect at 5 to 100 times MIC by CLSI M27-A2 method; type: functional; summary of the method: as §1
[17] = Ratio of AUC to MIC in mouse infected with Candida albicans FA/6862 at 2.03 mg/kg, sc QID; type: functional; details: route subcutaneous
[18] = Ratio of AUC to MIC in mouse infected with Candida albicans FA/6862 at 6.74 mg/kg, sc BID; type: functional; details: route subcutaneous

C[C@@H](c1nc(-c2ccc(C#N)cc2)cs1)[C@](O)(Cn1cncn1)c1cc(F)ccc1F [ISAVUCONAZOLE]
half-life [1]: 205 min
RatioAUC/MIC [2]: 630
Time (Candida albicans [3]): 2 h
RatioAUC/MIC [4]: 633.75
RatioAUC/MIC [5]: 1544.75
RatioAUC/MIC [6]: 960.25
RatioAUC/MIC [7]: 1599.75
RatioAUC/MIC [8]: 969.5
Activity (Candida albicans [9]): inactive
RatioAUC/MIC [10]: 372.25
RatioAUC/MIC [11]: 614.25
RatioAUC/MIC [12]: 384.25
MIC (Candida albicans [13]): 4 ng/mL (≈ 9.14 nM)
RatioAUC/MIC [14]: 387.75
log10cfu (Candida albicans [15]): 5.5
Time (Candida albicans [16]): 5 h
RatioAUC/MIC [17]: 930.5
RatioAUC/MIC [18]: 1584.5

— ChEMBL document CHEMBL1649530, “Pharmacokinetics and pharmacodynamics of a novel triazole, isavuconazole: mathematical modeling, importance of tissue concentrations, and impact of immune status on antifungal effect” (Antimicrob Agents Chemother, 2009)
